In ChEMBL document CHEMBL1157474, “[11C]cyclopropyl-FLB 457: a PET radioligand for low densities of dopamine D2 receptors” (Bioorg Med Chem, 2008):

Assays:
D(2) dopamine receptor = D(2) dopamine receptor (Homo sapiens, UniProt P14416); experiment: Binding affinity to dopamine D2 receptor
[1] = Lipophilicity, log D at pH 7.4 by shake flask method; type: physicochemical; details: buffer
In short: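 Shake-flask logD at pH 7.4: tracer in 1-octanol/phosphate buffer (pH 7.4), shaken 3 min; buffer replaced and repeated. Four octanol portions re-extracted with buffer (vortex 2 min, centrifuge 4 min at 2000 x g); both layers counted; D = octanol cpm/mL over buffer cpm/mL.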

[2] = Ratio of drug uptake in cerebellum to parietal cortex in iv dosed cynomolgus monkey by PET; type: ADME, organism-based, Macaca fascicularis; details: in vivo
[3] = Metabolic stability in cynomolgus monkey plasma after 45 mins; type: ADME, cell-free, Macaca fascicularis; details: read-out: Stability
In short: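 Monkey femoral vein blood drawn at 4, 15, 30, 45 min post-injection; plasma deproteinized with acetonitrile, centrifuged at 2000 x g, supernatant run on reverse-phase C18 radio-HPLC with acetonitrile/0.01 M phosphoric acid gradient, 6 mL/min; parent fraction versus polar metabolites; recovery checked by NaI well counting.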

[4] = Ratio of drug uptake in cerebellum to pallidum in iv dosed cynomolgus monkey after 84 mins by PET; type: ADME, organism-based, Macaca fascicularis; details: in vivo, 1.4 h
In short: (§1)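 Baseline PET in ketamine/xylazine-anaesthetized cynomolgus monkeys after i.v. bolus of 56.2 ± 0.2 MBq tracer, scanned to 93 min. Regional radioactivity expressed as %SUV; region-to-cerebellum ratios taken at 84 min, cerebellum serving as reference region for free plus non-specific binding.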

[5] = Ratio of drug uptake in occipital cortex to cerebellum in iv dosed cynomolgus monkey by PET; details: in vivo
[6] = Protein binding in cynomolgus monkey plasma at 10 MBq in presence of raclopride; type: ADME, cell-free, Macaca fascicularis; details: read-out: PPB (converted)
In short: (§2)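 Monkey plasma (baseline or after raclopride pretreatment) mixed with tracer (~10 MBq) for 10 min at room temperature, then ultrafiltered (YM-30 membrane) by centrifugation; filtrate counted versus incubate. Duplicates; corrected for membrane binding using 0.9% NaCl controls.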

Brain = experiment: Drug uptake in iv dosed cynomolgus monkey brain after 7.5 mins by PET; type: ADME, organism-based, Macaca fascicularis; details: in vivo, 0.125 h
In short: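 Ketamine/xylazine-anaesthetized cynomolgus monkeys given 56.2 ± 0.2 MBq [11C] tracer i.v. bolus over 5 sec into sural vein; 3D PET to 93 min. Whole-brain %ID = whole-brain ROI radioactivity concentration × ROI volume (~65 mL) / injected radioactivity × 100, plotted versus time; brain activity assumed unchanged radioligand.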

[7] = Ratio of drug uptake in cerebellum to temporal cortex in iv dosed cynomolgus monkey by PET; type: ADME, organism-based, Macaca fascicularis; details: in vivo
[8] = Ratio of drug uptake in cerebellum to putamen in iv dosed cynomolgus monkey after 84 mins by PET; type: ADME, organism-based, Macaca fascicularis; details: in vivo, 1.4 h; in short: as §1
[9] = Ratio of drug uptake in cerebellum to thalamus in iv dosed cynomolgus monkey by PET; type: ADME, organism-based, Macaca fascicularis; details: in vivo
[10] = Ratio of drug uptake in cerebellum to caudate nucleus in iv dosed cynomolgus monkey after 84 mins by PET; type: ADME, organism-based, Macaca fascicularis; details: in vivo, 1.4 h; in short: as §1
[11] = Protein binding in cynomolgus monkey plasma at 10 MBq; type: ADME, cell-free, Macaca fascicularis; details: read-out: PPB (converted); in short: as §2
[12] = Ratio of drug uptake in cerebellum to frontal cortex in iv dosed cynomolgus monkey by PET; type: ADME, organism-based, Macaca fascicularis; details: in vivo
Macaca fascicularis [13] = experiment: Binding affinity to dopamine D2 receptor in iv dosed cynomolgus monkey brain cerebellum pretreated with raclopride by PET; type: organism-based; details: tested as the 11C-labelled form
Macaca fascicularis [14] = experiment: Binding affinity to dopamine D3 receptor in iv dosed cynomolgus monkey brain cerebellum pretreated with raclopride by PET; type: organism-based; details: tested as the 11C-labelled form

Chain of D(2) dopamine receptor (P14416 whole entry): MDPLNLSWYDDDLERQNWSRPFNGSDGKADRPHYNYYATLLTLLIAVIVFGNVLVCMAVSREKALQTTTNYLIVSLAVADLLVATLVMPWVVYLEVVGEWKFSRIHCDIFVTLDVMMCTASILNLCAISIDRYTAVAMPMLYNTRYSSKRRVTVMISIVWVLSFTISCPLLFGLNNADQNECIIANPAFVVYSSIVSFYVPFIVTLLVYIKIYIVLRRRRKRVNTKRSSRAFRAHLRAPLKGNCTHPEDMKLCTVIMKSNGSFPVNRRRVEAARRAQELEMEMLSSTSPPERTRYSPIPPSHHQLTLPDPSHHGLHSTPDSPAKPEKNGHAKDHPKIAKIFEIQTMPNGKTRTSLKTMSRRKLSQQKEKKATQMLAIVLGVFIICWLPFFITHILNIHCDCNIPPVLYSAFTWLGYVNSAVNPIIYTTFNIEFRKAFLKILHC

With `CCN1CCC[C@H]1CNC(=O)c1cc(Br)cc(OC)c1OC` the Ki (D(2) dopamine receptor) was 3 pM.

Compound `CCN1CCC[C@H]1CNC(=O)c1cc(Br)cc(OC)c1O[11CH3]` has a logD [1] of 1.33.

For `COc1cc(Br)cc(C(=O)NC[C@@H]2CCCN2CC2CC2)c1O[11CH3]`, the Ratio [2] was 2.98, the remaining at 0.75 h [3] was 60% and the Ratio [4] was 5.4. The Ratio [5] was 2.08, the fraction unbound at 10 MBq [6] was 0.64 and the Drug uptake (Brain) was 4.4 %ID. It also gave a Ratio [7] of 2.59, a Ratio [8] of 7.61 and a Ratio [9] of 3.7. The Ratio [10] was 6.6, the fraction unbound at 10 MBq [11] was 0.68 and the Ratio [12] was 3.24. The logD [1] was 1.82.

With `COc1cc(Br)cc(C(=O)NC[C@@H]2CCCN2CC2CC2)c1OC` the Activity (Macaca fascicularis [13]) was 50% and the Activity (Macaca fascicularis [14]) was 50%.
